# Test results: ChEMBL document CHEMBL1938381, “Design, synthesis, and structure-activity relationship studies of conformationally restricted mutilin 14-carbamates” (2012)
# Key:
# Format in all cases: functional
# Streptococcus pneumoniae [1] = experiment: Ratio of Linezolid MIC to compound MIC for Streptococcus pneumoniae
# [2] = tested on: Staphylococcus epidermidis; experiment: Ratio of Linezolid MIC to compound MIC for methicillin-susceptible Staphylococcus epidermidis
# [3] = tested on: Staphylococcus epidermidis; experiment: Antibacterial activity against methicillin-susceptible Staphylococcus epidermidis by agar microdilution method
# In short: (§1)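 MIC by agar microdilution following NCCLS standard M7-A6 (2003), tested against clinical isolates: MRSA n = 6, MRSE n = 5, MSSA n = 5, MSSE n = 5; values given as a single MIC or a range across isolates.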
# Staphylococcus aureus [4] = experiment: Ratio of Linezolid MIC to compound MIC for methicillin-susceptible Staphylococcus aureus
# [5] = tested on: Staphylococcus epidermidis; experiment: Antibacterial activity against methicillin-resistant Staphylococcus epidermidis by agar microdilution method; in short: as §1
# Staphylococcus aureus [6] = experiment: Antibacterial activity against methicillin-resistant Staphylococcus aureus by agar microdilution method; in short: as §1
# Streptococcus pneumoniae [7] = experiment: Antibacterial activity against Streptococcus pneumoniae by agar microdilution method
# In short: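 MIC read by agar microdilution following NCCLS standard M7-A6 (2003), against a panel of 3 Streptococcus pneumoniae clinical isolates. Values in µg/mL, given as a range where the isolates differed.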
# Staphylococcus aureus [8] = experiment: Antibacterial activity against methicillin-susceptible Staphylococcus aureus by agar microdilution method; in short: as §1
SMILES,Ratio (Streptococcus pneumoniae [1]),Ratio [2],MIC [3] [µg/mL],Ratio (Staphylococcus aureus [4]),MIC [5] [µg/mL],MIC (Staphylococcus aureus [6]) [µg/mL],MIC (Streptococcus pneumoniae [7]) [µg/mL],MIC (Staphylococcus aureus [8]) [µg/mL]
C=C[C@]1(C)C[C@@H](OC(=O)N2Cc3ccccc3C2=O)[C@]2(C)[C@H](C)CC[C@]3(CCC(=O)[C@H]32)[C@@H](C)[C@@H]1O,4,4,0.125,4,0.125,0.125,0.125,0.125
C=C[C@]1(C)C[C@@H](OC(=O)N2Cc3c(OC)cccc3C2=O)[C@]2(C)[C@H](C)CC[C@]3(CCC(=O)[C@H]32)[C@@H](C)[C@@H]1O,,,2,,2,2,4,2
C=C[C@]1(C)C[C@@H](OC(=O)N2Cc3c(cccc3[N+](=O)[O-])C2=O)[C@]2(C)[C@H](C)CC[C@]3(CCC(=O)[C@H]32)[C@@H](C)[C@@H]1O,,,0.5,,0.5,0.5,0.5,0.5
C=C[C@]1(C)C[C@@H](OC(=O)N2Cc3ccc([N+](=O)[O-])cc3C2=O)[C@]2(C)[C@H](C)CC[C@]3(CCC(=O)[C@H]32)[C@@H](C)[C@@H]1O,,,0.5,,0.5,0.5,0.5,0.5
C=C[C@]1(C)C[C@@H](OC(=O)N2Cc3cc(N4CCOCC4)ccc3C2=O)[C@]2(C)[C@H](C)CC[C@]3(CCC(=O)[C@H]32)[C@@H](C)[C@@H]1O,,,0.5,,0.5,0.5,0.5,0.5
C=C[C@]1(C)C[C@@H](OC(=O)N2Cc3cc(N4CCCCC4)ccc3C2=O)[C@]2(C)[C@H](C)CC[C@]3(CCC(=O)[C@H]32)[C@@H](C)[C@@H]1O,,,2,,2,2,4,2
C=C[C@]1(C)C[C@@H](OC(=O)N2Cc3cc(NCc4ccccc4)ccc3C2=O)[C@]2(C)[C@H](C)CC[C@]3(CCC(=O)[C@H]32)[C@@H](C)[C@@H]1O,,,2,,2,2,2,2
C=C[C@]1(C)C[C@@H](OC(=O)N2Cc3cc(NC(=O)C(F)(F)F)ccc3C2=O)[C@]2(C)[C@H](C)CC[C@]3(CCC(=O)[C@H]32)[C@@H](C)[C@@H]1O,,,2,,2,2,4,2
C=C[C@]1(C)C[C@@H](OC(=O)N2Cc3c(N)cccc3C2=O)[C@]2(C)[C@H](C)CC[C@]3(CCC(=O)[C@H]32)[C@@H](C)[C@@H]1O,,,0.0625,,0.0625,0.0625,0.0625,0.0625
C=C[C@]1(C)C[C@@H](OC(=O)N2Cc3ccc(N)cc3C2=O)[C@]2(C)[C@H](C)CC[C@]3(CCC(=O)[C@H]32)[C@@H](C)[C@@H]1O,,,0.0625,,0.0625,0.0625,0.0625,0.0625
C=C[C@]1(C)C[C@@H](OC(=O)N2Cc3ccc(NC(=O)CN4CCOCC4)cc3C2=O)[C@]2(C)[C@H](C)CC[C@]3(CCC(=O)[C@H]32)[C@@H](C)[C@@H]1O,,,0.5,,1,0.5,1,0.5
C=C[C@]1(C)C[C@@H](OC(=O)N2Cc3ccc(NC(=O)CN4CCN(C)CC4)cc3C2=O)[C@]2(C)[C@H](C)CC[C@]3(CCC(=O)[C@H]32)[C@@H](C)[C@@H]1O,,,0.5,,0.5,0.5,0.5,0.5
C=C[C@]1(C)C[C@@H](OC(=O)N2Cc3ccc(NC(=O)CN4CCN(CCO)CC4)cc3C2=O)[C@]2(C)[C@H](C)CC[C@]3(CCC(=O)[C@H]32)[C@@H](C)[C@@H]1O,,,0.25,,0.25,0.5,0.5,0.5
C=C[C@]1(C)C[C@@H](OC(=O)N2Cc3ccc(NC(=O)CCN4CCOCC4)cc3C2=O)[C@]2(C)[C@H](C)CC[C@]3(CCC(=O)[C@H]32)[C@@H](C)[C@@H]1O,,,0.25,,0.25,0.5,0.5,0.5
C=C[C@]1(C)C[C@@H](OC(=O)N2Cc3ccc(NC(=O)CCN4CCN(C)CC4)cc3C2=O)[C@]2(C)[C@H](C)CC[C@]3(CCC(=O)[C@H]32)[C@@H](C)[C@@H]1O,,,0.5,,0.5,0.5,0.5,0.5
C=C[C@]1(C)C[C@@H](OC(=O)N2Cc3ccc(NC(=O)CCN4CCN(CCO)CC4)cc3C2=O)[C@]2(C)[C@H](C)CC[C@]3(CCC(=O)[C@H]32)[C@@H](C)[C@@H]1O,,,2,,2,2,4,2
